High-throughput results deposited in PubChem by several laboratories.
TRAIL sens C8: viability loss with TRAIL in NB7+C8 cells, primary screen, TRAIL sensitizer project, cell-based, ATPlite luminescence; inhibition (viability loss, TRAIL sensitization), % at 10 µM; 360,000 compounds, 1% hits;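 active = compounds causing at least 50% loss of cell viability in the single-dose screen, relative to plate controls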
FLuc stim CS: FLuc activators, initial screening, artefact control for FLuc-dependent activation tests, biochemical, ATPlite luminescence; Luciferin 4-monooxygenase (Photinus pyralis), P08659; ATPlite luciferase biochemical, 10 min; 0 = ATP-free wells, 1 = DMSO control; activation factor at 10 µM; 200,000 tested, under 10 active;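 active = luciferase activation factor, scaled between plate controls, of at least 2 with compound at 10 µM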
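Material: Luciferase/luciferin reagent mix | Doses: Test compounds dosed from 2 mM stocks in 100% DMSO | Timing: 10 min incubation after luciferase reagent addition, room temperature | Measured by: Luminescence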
Wee1 degr inh: Wee1 degradation inhibitors, primary screen, cell-based, HeLa, Wee1K328M-luciferase, luminescence; reporter increase, % at 5 µM; HeLa Luc-Wee1K328M stability; 100% = proteasome inhibitor MG132 effect; 220,000 compounds, 1.2% hits;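 active = activation above the mean of all tested compounds plus 3 SD, set per screening run, cut at about 8.8% in these data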;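 note: cells exposed to compound for 20 h before luminescence read; 0% = DMSO alone and 100% = MG132 at 30 µM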
FLuc inh counter: firefly luciferase enzyme inhibitors, primary screen, artefact control for luciferase-based inhibitor screens, biochemical, luminescence, ATPLite | Luciferin 4-monooxygenase (Photinus pyralis), P08659 | 10 min | inhibition, % at 10 µM | 200,000 compounds, 1.5% hits | AID 1006, 2008;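 active = inhibition above about 50% when tested at 10 µM, limit read from the data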
PPC-1+TRAIL kill: compounds killing PPC-1 cancer cells with TRAIL present, primary screen, TRAIL potentiator project, ATPLite luminescence, uHTS | PPC-1 cells + TRAIL, ATPLite viability luminescence | cell killing (% activity), % at 4 µM or 5 µM | 220,000 compounds, 0.41% hits | AID 1443, 2008;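 active = cell killing above 50% in the first pass at 4 µM, then a duplicate retest at 5 µM averaging 50% or more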;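 note: plate controls were cells with TRAIL plus DMSO for no effect and medium-only wells lacking cells for full effect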
PKD1 kinase inh: inhibitors of human PKD1 kinase, biochemical, fluorescence polarization. PKD1 kinase fluorescence polarization assay. inhibition, % (no concentration beside the values). AID 797, 2007. 200,000 compounds, 0.056% hits; in the data active = inhibition above about 50%
Target sequence (Q15139 whole entry, looked up): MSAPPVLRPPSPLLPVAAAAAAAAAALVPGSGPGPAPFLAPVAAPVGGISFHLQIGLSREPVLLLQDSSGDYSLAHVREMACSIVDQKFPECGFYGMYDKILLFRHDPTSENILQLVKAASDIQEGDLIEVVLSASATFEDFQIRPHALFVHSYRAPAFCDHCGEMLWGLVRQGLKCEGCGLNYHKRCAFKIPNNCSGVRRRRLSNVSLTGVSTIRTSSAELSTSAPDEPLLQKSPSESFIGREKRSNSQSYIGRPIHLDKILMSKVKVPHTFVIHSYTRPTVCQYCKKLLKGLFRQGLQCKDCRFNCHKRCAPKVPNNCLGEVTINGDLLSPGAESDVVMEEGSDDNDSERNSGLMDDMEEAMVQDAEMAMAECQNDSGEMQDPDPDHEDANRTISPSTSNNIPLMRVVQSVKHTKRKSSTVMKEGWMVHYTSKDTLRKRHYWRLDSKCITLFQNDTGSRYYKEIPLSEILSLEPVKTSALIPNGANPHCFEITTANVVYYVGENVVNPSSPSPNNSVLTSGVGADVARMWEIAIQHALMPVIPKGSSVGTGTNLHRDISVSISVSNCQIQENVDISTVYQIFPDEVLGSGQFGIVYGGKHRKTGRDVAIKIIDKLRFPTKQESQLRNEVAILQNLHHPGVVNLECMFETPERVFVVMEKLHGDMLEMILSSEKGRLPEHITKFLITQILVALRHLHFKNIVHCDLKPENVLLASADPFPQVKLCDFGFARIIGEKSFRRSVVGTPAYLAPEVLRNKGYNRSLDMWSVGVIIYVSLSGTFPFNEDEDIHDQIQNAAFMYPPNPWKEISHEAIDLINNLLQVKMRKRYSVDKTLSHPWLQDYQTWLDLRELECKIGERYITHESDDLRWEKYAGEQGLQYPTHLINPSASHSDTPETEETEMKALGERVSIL
* marks the source's active call; other numbers are inactive results; nt = not tested or not shown. Shown are actives, neighbours in structure and some others; about 2.2% of the full set was active somewhere.

SMILES	TRAIL sens C8	FLuc stim CS	Wee1 degr inh	FLuc inh counter	PPC-1+TRAIL kill	PKD1 kinase inh
CN1CCc2c(sc(NC(=O)c3ccc4ccccc4c3)c2C(N)=O)C1	34	nt	nt	nt	nt	nt
CC1CN(C(=O)Cn2cc(SCC(=O)N3CCOCC3)c3ccccc32)CC(C)O1 (stereo not given)	-14	nt	nt	nt	nt	nt
O=C(CNC(=O)c1ccc(Cl)cc1)NCc1ccccn1	-15	nt	nt	nt	nt	nt
Fc1ccccc1NC(=S)N/N=C/c1ccccc1Br	1	1	11*	5	7	2
Cc1cc(C)c(C(=O)Cn2nc(C(=O)O)c3ccccc3c2=O)cc1C	11	nt	-2	nt	4	nt
O=S(=O)(Cc1ccccc1Cl)NCc1ccccc1	4	1	-1	0	25	-2
O=NN(CC(=O)NN=CC=Cc1ccccc1)CC(=O)NN=CC=Cc1ccccc1	5	nt	nt	nt	nt	nt
O=C(N=C1SC2CS(=O)(=O)CC2N1c1ccc(F)cc1)C1CC1 (stereo not given)	13	nt	nt	nt	nt	nt
Cn1c(=O)c2c(-c3ccccc3)n(Cc3cccnc3)cc2n(C)c1=O	-7	1	1	-4	3	-17
O=C(Nc1ccc(-c2cn3ccccc3n2)cc1)c1ccco1	71*	0.1	3	86*	73*	-7
CC(=C/c1ccccc1)/C=N/NC(=O)c1cccs1	58*	nt	0	nt	6	nt
CC[n+]1c(/C=C/c2c[nH]c3ccccc23)ccc2cc(C)ccc21	nt	0.8	0	16	92*	-14
Cc1cccn2c(=O)c3cc(C(=O)NCCC4=CCCCC4)n(C)c3nc12	16	nt	nt	nt	nt	nt
CSc1ncccc1C(=O)OCC(=O)c1cc(C)n(CC2CCCO2)c1C (stereo not given)	48*	nt	5	nt	32	nt
Cc1ccc(C(C)C)c(OCC(=O)Nc2ccc3c(c2)nc(CCN2CCCCC2)n3C)c1	56*	nt	nt	nt	nt	nt
O=C(NCc1ccccc1Cl)c1cccc2c1C(=O)c1ccc(-c3ccc(OC(F)(F)F)cc3)cc1S2(=O)=O	54*	nt	nt	nt	nt	nt
CNC(=O)/C(C#N)=C/c1c(N2CCCCCC2)nc2ccccn2c1=O	-4	nt	nt	nt	nt	nt
CC(=O)Nc1ccc(S(=O)(=O)N[C@@H](C)C(=O)NC2CCCc3ccccc32)cc1 (stereo not given in full)	-12	nt	nt	nt	nt	nt
O=C(Nc1nc2ccccc2s1)c1ccc(OCC2CCCO2)cc1 (stereo not given)	67*	0.3	-1	74*	22	-6
CCOC(=O)c1sc2nc(-c3ccccc3)ccc2c1N	77*	0.2	11*	82*	58*	-1
Cc1cc(C)nc(NC(=O)/C=C/c2ccc3c(c2)OCO3)c1	64*	0.3	8.9*	71*	56*	6
O=S(=O)(CCc1nc2ccccc2[nH]1)c1ccc(Cl)cc1	7	1	-1	-4	10	4
O=C1OCCN1C(=O)[C@H]1[C@H](c2ccc([N+](=O)[O-])cc2)C(c2cccc(Cl)c2)=NN1c1ccccc1	-4	1	10*	-2	27	6
Cc1ccc(NC(=O)c2nc[nH]c2C(=O)NCc2ccccc2)cc1	14	nt	nt	nt	nt	nt
COc1ccc(C(=O)COC(=O)CCNS(=O)(=O)c2ccccc2)c(OC)c1	4	nt	nt	nt	nt	nt
SMILES	TRAIL sens C8	FLuc stim CS	Wee1 degr inh	FLuc inh counter	PPC-1+TRAIL kill	PKD1 kinase inh
Nc1nc(N)c2c(n1)CCCC2	12	nt	-3	nt	5	nt
Cn1nnc(NC(=O)c2ccc3ccccc3c2)n1	19	0.8	4	24	4	2
C=C(Cl)COc1ccc2c(CCCC)cc(=O)oc2c1	5	1.1	9.3*	-7	27	-5
COc1ccc(NC(=O)C2CC(=O)N/C(=N/N=C/c3ccco3)S2)cc1 (stereo not given)	-7	nt	9.4*	nt	7	nt
O=C(Nc1ccccc1C(=O)O)c1cccc(NC(=O)c2ccccc2Br)c1	-6	nt	nt	nt	nt	nt
CSc1ccc(CCNC(=O)CN2C(=O)c3cccnc3Oc3ccc(C)cc32)cc1	-5	nt	nt	nt	nt	nt
COc1ccc(-c2nc3ccccn3c2Cl)cc1	72*	nt	nt	nt	nt	nt
